# Screens deposited in PubChem by Broad Institute.
# In the library only some 5.8% were active in any assay of this set; here they are far more common.
# Pf Dd2 growth: blocks growth of Plasmodium falciparum Dd2 parasites | P. falciparum Dd2 growth, SYBR Green, 72 h; active compounds read low | activity change, % at 10 µM | hit rate 2.3% among 94,000 | AID 1159554; in the data active = activity change below about -80%; inconclusive = no clear call, values can overlap the other calls
# IDH1 R132H inh: inhibitors of human IDH1 R132H; inhibition, % at 10 µM; AID 624101; IDH1 R132H reductase, diaphorase/resazurin fluorescence, 60 min; hit rate 0.18% among 70,000; in the data active = inhibition above about 34%; inconclusive = no clear call, values can overlap the other calls; inactive = below about 11%
# Target sequence (O75874 whole entry R132H): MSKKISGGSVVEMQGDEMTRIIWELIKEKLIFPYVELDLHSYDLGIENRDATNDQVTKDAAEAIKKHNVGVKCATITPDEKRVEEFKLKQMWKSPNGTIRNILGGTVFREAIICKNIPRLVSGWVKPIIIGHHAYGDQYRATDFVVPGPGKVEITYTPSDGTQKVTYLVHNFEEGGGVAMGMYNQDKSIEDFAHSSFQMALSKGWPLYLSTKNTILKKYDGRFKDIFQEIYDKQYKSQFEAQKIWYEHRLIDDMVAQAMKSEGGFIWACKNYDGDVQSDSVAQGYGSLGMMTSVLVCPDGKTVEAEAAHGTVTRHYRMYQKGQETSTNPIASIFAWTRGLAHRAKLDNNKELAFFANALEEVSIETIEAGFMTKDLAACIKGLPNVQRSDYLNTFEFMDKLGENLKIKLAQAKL
# GASC1 inh: inhibitors of human demethylase GASC-1 KDM4C | Q9H3R0 | GST-KDM4C 2-372, H3K9me3 peptide, LANCE TR-FRET | inhibition, % at 12.5 µM | hit rate 0.15% among 96,000 | AID 720574;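 active = mean replicate inhibition above about 25%, with at least 55% of replicates also reaching it, limit read from the data, passing the limit was not always enough; inconclusive = only one of those two conditions met; inactive = neither condition met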
#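 System: N-terminal GST-fused human GASC-1 (KDM4C) fragment, residues 2-372; amount: enzyme final amount 10 nM; incubation: reaction 30 min RT, detection step 1 h RT; medium: HEPES buffer, pH 7.5, plus ascorbate; technique: LANCE TR-FRET, Eu antibody, ULight-streptavidin, EDTA, ex 340 nm, em 618/671 nm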
# T cruzi growth: blocks T. cruzi growth in NIH3T3 culture | T. cruzi beta-gal in NIH3T3, GalScreen luminescence, 90 h | inhibition, % at 8.34 µM | hit rate 5.9% among 77,000 | AID 624255;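 active = mean inhibition above about 93%, with at least 55% of replicates each passing it, limit read from the data, passing the limit was not always enough; inconclusive = only one of those two conditions holds; inactive = neither condition holds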
# A number is an active result; i = inactive; ? = inconclusive; nt = no result given.
SMILES,Pf Dd2 growth,IDH1 R132H inh,GASC1 inh,T cruzi growth
Cc1noc(C)c1S(=O)(=O)Nc1ccc2c(c1)C(=O)N([C@H](C)CO)C[C@H](C)[C@H](CN(C)Cc1ccc(C(F)(F)F)cc1)O2,i,nt,i,i
C[C@@H]1CCCCO[C@H](CN(C)C(=O)NC2CCCCC2)[C@@H](C)CN([C@@H](C)CO)C(=O)c2cc(NC(=O)Nc3ccc(C(F)(F)F)cc3)ccc2O1,-83,i,i,i
O=C(CN1CCOCC1)N1CCCCN2[C@H](C1)[C@@H](c1ccc(C#Cc3ccccc3F)cc1)[C@@H]2CO,i,nt,i,i
CCCN(C)C[C@H]1Oc2cc(C#Cc3cccnc3)ccc2S(=O)(=O)N([C@@H](C)CO)C[C@H]1C,-84,i,i,i
CCCc1cn([C@H]2C[C@@H]3O[C@H](CO)CC[C@@H]3O[C@@H]2CCc2ccc(-c3ccc(OC)cc3)cc2)nn1,-83,nt,nt,nt
CC(C)NC(=O)N1[C@@H](CO)[C@@H](c2ccccc2)C12CN(Cc1ccccc1)C2,i,nt,i,nt
O=C(O)C[C@@H]1C[C@@H]2c3cc(NC(=O)CC4CC4)ccc3O[C@@H]2[C@@H](CO)O1,i,60.5,37.7,i
C[C@@H]1CN([C@H](C)CO)C(=O)c2cc(-c3ccncc3)cnc2O[C@H]1CN(C)C(=O)c1ccc(F)cc1,i,nt,i,i
Cc1ccc(S(=O)(=O)N(C)C[C@@H]2OCCCC[C@H](C)Oc3ccc(NC(=O)Nc4ccc(F)cc4)cc3C(=O)N([C@@H](C)CO)C[C@@H]2C)cc1,-82.7,i,i,nt
COc1ccc2c3c([nH]c2c1)[C@H](CO)N(C(=O)Nc1ccc(F)cc1)CC31CCN(C(=O)Nc2ccc3c(c2)OCO3)CC1,-85.6,nt,i,nt
CC(C)C#Cc1cnc2c(c1)C(=O)N([C@H](C)CO)C[C@H](C)[C@@H](CN(C)C(=O)c1cnccn1)O2,i,nt,i,i
CN(C)C(=O)C[C@H]1C[C@@H]2c3cc(N(C)C)ccc3O[C@@H]2[C@@H](CO)O1,i,i,33,i
C[C@@H]1CN([C@H](C)CO)C(=O)c2ccccc2-c2ccccc2CO[C@@H]1CN(C)Cc1ccc(Oc2ccccc2)cc1,-88,i,i,nt
C[C@H]1CCCCO[C@@H](CN(C)S(=O)(=O)c2ccc(F)cc2)[C@@H](C)CN([C@@H](C)CO)C(=O)c2cc(NC(=O)NC3CCCCC3)ccc2O1,i,i,i,i
C[C@H](CO)N1C[C@H](C)[C@H](CN(C)S(=O)(=O)c2ccc(Cl)cc2)OCc2ccccc2-c2c(n(C)c3ccccc23)C1=O,-94,nt,nt,nt
O=C(Nc1cccc(F)c1)N1CCCCN2[C@H](CO)[C@H](c3ccc(C#Cc4ccccc4)cc3)[C@@H]2C1,-82,nt,i,i
CN(C)C(=O)c1cccc(-c2ccc([C@H]3[C@@H](CO)N4C(=O)CN(C(=O)C5CCC5)C[C@@H]34)cc2)c1,i,nt,i,nt
COc1ccc2c3c(n(C)c2c1)[C@@H](CO)N(C(=O)c1ccc(F)cc1)CC31CN(C(=O)Nc2ccc(F)cc2)C1,-89.0,nt,i,nt
COc1cccc(-c2ccc3c(c2)[C@@H]2[C@@H](CCN2S(=O)(=O)c2cn(C)cn2)[C@H](CO)N3)c1,-81.7,nt,i,i
COc1ccc(S(=O)(=O)N(C)C[C@H]2Oc3cc(C#CC4CCCCC4)ccc3S(=O)(=O)N([C@H](C)CO)C[C@@H]2C)cc1,-85,nt,i,i
CS(=O)(=O)Nc1ccc2c(c1)[C@@H]1C[C@@H](CC(=O)NCc3cccc(F)c3)O[C@@H](CO)[C@@H]1O2,i,i,i,nt
COc1cccc(NC(=O)N(C)C[C@H]2Oc3cc(C#Cc4ccccc4)ccc3S(=O)(=O)N([C@@H](C)CO)C[C@H]2C)c1,?,i,i,120
C[C@@H]1CN([C@H](C)CO)C(=O)c2cc(C#CCc3ccccc3)cnc2O[C@H]1CN(C)C(=O)C1CCC1,-87.3,i,i,i
C[C@H](CO)N1C[C@H](C)[C@@H](CN(C)Cc2ccc(C(=O)Nc3ccccc3N)cc2)Oc2c(NC(=O)Nc3ccccc3)cccc2C1=O,-86.0,nt,i,i
COc1cccc(C#Cc2ccc([C@H]3[C@@H](C#N)N(C(=O)C4CCCC4)[C@@H]3CO)cc2)c1,-83.3,nt,i,nt
SMILES,Pf Dd2 growth,IDH1 R132H inh,GASC1 inh,T cruzi growth
C[C@@H]1CN([C@H](C)CO)C(=O)c2c(c3ccccc3n2C)-c2ccccc2CO[C@H]1CN(C)S(=O)(=O)c1ccc(Cl)cc1,-84,i,i,i
C[C@@H]1CCCCO[C@@H](CN(C)C(=O)Cc2ccccc2)[C@H](C)CN([C@@H](C)CO)C(=O)c2cc(NC(=O)Nc3ccc(C(F)(F)F)cc3)ccc2O1,i,i,i,i
Cc1ccc(S(=O)(=O)N(C)C[C@H]2OCCCC[C@@H](C)Oc3ccc(NC(=O)Nc4ccc(C(F)(F)F)cc4)cc3C(=O)N([C@@H](C)CO)C[C@@H]2C)cc1,i,nt,i,nt
CC(C)C#Cc1ccc2c(c1)O[C@H](CN(C)Cc1ccccc1)[C@@H](C)CN([C@H](C)CO)S2(=O)=O,i,i,i,i
COc1ccc2c3c(n(C)c2c1)[C@H](CO)N(CC1CCCC1)CC31CCN(C(=O)Nc2ccccc2)CC1,i,nt,i,nt
COc1ccc(NC(=O)Nc2ccc3c(c2)CC(=O)N([C@@H](C)CO)C[C@H](C)[C@@H](CN(C)Cc2ccc(-c4ccccc4)cc2)O3)cc1,i,i,i,i
C[C@@H]1CN([C@H](C)CO)C(=O)c2cc(NC(=O)CCCN(C)C)ccc2O[C@@H](C)CCCCO[C@@H]1CN(C)Cc1ccc(C(F)(F)F)cc1,-87,i,i,i
C[C@H]1CN([C@@H](C)CO)S(=O)(=O)c2ccc(C#Cc3ccncc3)cc2O[C@@H]1CN(C)S(=O)(=O)c1ccccc1,-93,i,28,i
CCCNC(=O)N(C)C[C@@H]1Oc2ncc(C#CC3(O)CCCC3)cc2C(=O)N([C@@H](C)CO)C[C@@H]1C,i,i,i,nt
C[C@@H]1CN([C@H](C)CO)C(=O)c2cc(C#Cc3cccc(F)c3)cnc2O[C@@H]1CN(C)C(=O)C1CCCCC1,-87.9,nt,i,i
C[C@@H]1CN([C@@H](C)CO)S(=O)(=O)c2ccc(C#CCN(C)C)cc2O[C@H]1CN(C)CC1CCCC1,-83,i,i,i
O=C(CN1CCOCC1)N[C@H]1CC[C@H](CCNC(=O)C2CCC2)O[C@H]1CO,i,73,85,i
C[C@H](CO)N1C[C@H](C)[C@H](CN(C)Cc2ccc(-c3ccccc3)cc2)Oc2ccc(NS(=O)(=O)c3ccccc3)cc2CC1=O,nt,i,i,nt
Cc1ccccc1S(=O)(=O)N1CC(=O)N2[C@H](CO)[C@H](c3ccc(C#Cc4ccccc4)cc3)[C@H]2C1,i,nt,i,nt
COC(=O)C[C@@H]1CC[C@H]2[C@@H](COC[C@@H](O)CN2S(=O)(=O)c2ccc(F)cc2)O1,i,nt,i,i
